Assay results published in ChEMBL document CHEMBL4152311, “Structure-activity relationship studies and pharmacological characterization of N5-heteroarylalkyl-substituted-2-(2-furanyl)thiazolo[5,4-d]pyrimidine-5,7-diamine-based derivatives as inverse agonists at human A2A adenosine receptor” (Eur J Med Chem, 2018).

Experiments:
[1] = molecular target: T1, Adenosine receptor A3 (Homo sapiens, UniProt P0DMS8); assay: Displacement of [125I]AB-MECA from human adenosine A3 receptor expressed in CHO cell membranes measured after 120 mins by scintillation counting method
T1 sequence (P0DMS8 whole entry): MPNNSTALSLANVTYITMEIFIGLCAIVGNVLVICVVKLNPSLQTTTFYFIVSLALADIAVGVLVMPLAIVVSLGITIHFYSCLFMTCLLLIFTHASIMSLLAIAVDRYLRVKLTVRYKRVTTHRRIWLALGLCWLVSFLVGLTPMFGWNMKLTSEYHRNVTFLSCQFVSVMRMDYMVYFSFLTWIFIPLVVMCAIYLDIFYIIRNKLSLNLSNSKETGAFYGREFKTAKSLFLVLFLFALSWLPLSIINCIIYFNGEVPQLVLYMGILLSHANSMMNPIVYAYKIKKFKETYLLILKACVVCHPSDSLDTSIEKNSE
Outline: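 Membranes from CHO cells transfected with the human receptor (A1 or A3) competed against [3H]DPCPX (A1) or [125I]AB-MECA (A3) over a range of test concentrations, per earlier-described method; percent inhibition taken at 10 μM.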

[2] = molecular target: T2, Adenosine receptor A1 (Homo sapiens) (UniProt P30542); assay: Inverse agonist activity at human adenosine A1 receptor expressed in CHO cells assessed as cAMP accumulation at 10 uM measured after 150 mins in presence of [3H]cAMP by scintillation counting method relative to control; assay type: functional, cell-based
T2 sequence (whole entry): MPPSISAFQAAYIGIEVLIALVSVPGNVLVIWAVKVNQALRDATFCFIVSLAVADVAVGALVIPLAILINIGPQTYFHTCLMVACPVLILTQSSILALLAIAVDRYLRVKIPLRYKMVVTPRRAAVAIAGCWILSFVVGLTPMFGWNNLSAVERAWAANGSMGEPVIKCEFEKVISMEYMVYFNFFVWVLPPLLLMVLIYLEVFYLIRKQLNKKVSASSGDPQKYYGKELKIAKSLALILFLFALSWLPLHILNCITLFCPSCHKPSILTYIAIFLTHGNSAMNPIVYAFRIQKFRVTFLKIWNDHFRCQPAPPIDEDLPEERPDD
Outline: (§1)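 Intact CHO cells expressing human A1, A2B or A3 receptor (grown in DMEM F12) exposed to test compound at 10 μM under basal conditions, no agonist; cAMP measured by competitive protein binding with [3H]-cAMP. Result as percent of basal cAMP (basal = 100%); mean ± SEM.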

[3] = molecular target: T3, Adenosine receptor A2a (Homo sapiens, UniProt P29274); assay: Displacement of [3H]ZM241385 from human adenosine A2A receptor expressed in CHO cell membranes measured after 60 mins by scintillation counting method
T3 sequence (P29274 whole entry): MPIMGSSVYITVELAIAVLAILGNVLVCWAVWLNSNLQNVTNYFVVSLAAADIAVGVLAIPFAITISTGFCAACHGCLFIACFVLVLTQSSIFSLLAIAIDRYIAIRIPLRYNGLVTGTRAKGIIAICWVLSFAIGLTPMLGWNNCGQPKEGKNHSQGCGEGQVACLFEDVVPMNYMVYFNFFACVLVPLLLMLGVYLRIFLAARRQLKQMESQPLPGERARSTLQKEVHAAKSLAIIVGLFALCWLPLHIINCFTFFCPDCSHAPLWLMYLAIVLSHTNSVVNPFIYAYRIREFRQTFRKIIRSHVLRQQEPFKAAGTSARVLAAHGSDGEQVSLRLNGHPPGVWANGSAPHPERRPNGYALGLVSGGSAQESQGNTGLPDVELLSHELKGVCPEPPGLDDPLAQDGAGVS

[4] = molecular target: T3, Adenosine receptor A2a; assay: Antagonist activity against human adenosine A2A receptor expressed in CHO cells assessed as inhibition of CGS21680-stimulated cAMP accumulation measured after 150 mins in presence of [3H]cAMP by scintillation counting method; assay type: functional, cell-based
[5] = molecular target: T4, Adenosine receptor A3 (Homo sapiens) (UniProt P0DMS8); assay: Inverse agonist activity at human adenosine A3 receptor expressed in CHO cells assessed as cAMP accumulation at 10 uM measured after 150 mins in presence of [3H]cAMP by scintillation counting method relative to control; assay type: functional, cell-based; outline: as §1
T4 sequence (whole entry): T1 sequence (P0DMS8 whole entry)

[6] = molecular target: T5, Adenosine receptor A2b (Homo sapiens) (UniProt P29275); assay: Inverse agonist activity at human adenosine A2B receptor expressed in CHO cells assessed as cAMP accumulation at 10 uM measured after 150 mins in presence of [3H]cAMP by scintillation counting method relative to control; assay type: functional, cell-based; outline: as §1
T5 sequence (whole entry): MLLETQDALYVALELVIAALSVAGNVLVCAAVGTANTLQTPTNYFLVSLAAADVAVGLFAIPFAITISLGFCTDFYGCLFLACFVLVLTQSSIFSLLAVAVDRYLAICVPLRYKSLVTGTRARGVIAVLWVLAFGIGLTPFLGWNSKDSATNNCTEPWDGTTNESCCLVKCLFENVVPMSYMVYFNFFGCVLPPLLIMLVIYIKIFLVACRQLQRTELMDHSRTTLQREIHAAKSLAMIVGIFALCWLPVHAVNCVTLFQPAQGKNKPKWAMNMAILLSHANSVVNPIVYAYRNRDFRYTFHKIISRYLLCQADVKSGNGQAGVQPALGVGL

[7] = molecular target: T6, Adenosine receptor A1 (Homo sapiens, UniProt P30542); assay: Displacement of [3H]DPCPX from human adenosine A1 receptor expressed in CHO cell membranes measured after 90 mins by scintillation counting method
T6 sequence (P30542 whole entry): T2 sequence (whole entry)

[8] = molecular target: T3, Adenosine receptor A2a; assay: Inverse agonist activity at human adenosine A2A receptor expressed in CHO cells assessed as inhibition of cAMP accumulation measured after 150 mins in presence of [3H]cAMP by scintillation counting method; assay type: functional, cell-based
[9] = molecular target: T7, Adenosine receptor A2b (Homo sapiens, UniProt P29275); assay: Antagonist activity at human adenosine A2B receptor expressed in CHO cells assessed as inhibition of NECA-stimulated cAMP accumulation measured after 150 mins in presence of [3H]cAMP by scintillation counting method
T7 sequence (P29275 whole entry): T5 sequence (whole entry)

Compound | Ki [1] [nM] | Activity [2] [%] | Ki [3] [nM] | IC50 [4] [nM] | Activity [5] [%] | Activity [6] [%] | Ki [7] [nM] | IC50 [8] [nM] | IC50 [9] [nM] | KiH [3] [fM] | KiL [3] [nM]
COc1ccccc1CNc1nc(N)c2nc(-c3cccs3)sc2n1 | 275 | 99 | 2.24 | 4.41 | 103 | 106 | 17.3 | 3.36 | 4570 | – | –
Nc1nc(NCCc2cccs2)nc2sc(-c3ccco3)nc12 | – | 100 | – | – | 94 | 99 | – | – | – | 10.6 | 18
Nc1nc(NCc2ccncc2)nc2sc(-c3ccco3)nc12 | – | 103 | – | – | 102 | 103 | – | – | – | – | –
COc1cccc(CNc2nc(N)c3nc(-c4ccc(C)o4)sc3n2)c1 | 160 | – | 144 | – | – | – | 70 | – | 120 | – | –
Nc1nc(NCCc2ccc(O)cc2)nc2nc(-c3ccco3)nn12 | – | 101 | – | – | 105 | – | – | – | – | – | –
Nc1nc(NCc2cccs2)nc2sc(-c3cccs3)nc12 | 38 | 97 | 10.1 | 17.6 | 99 | 96 | 73 | 13.2 | 547 | – | –
Nc1nc(NCc2cccnc2)nc2sc(-c3ccco3)nc12 | – | 96 | – | – | 100 | 97 | – | – | – | 217 | 0.68
Nc1nc(NCc2ccco2)nc2sc(-c3ccco3)nc12 | – | 101 | – | – | 104 | 101 | – | – | – | 39 | 1.73
Nc1nc(NCc2cnccn2)nc2sc(-c3ccco3)nc12 | – | 102 | – | – | 98 | 102 | – | – | – | – | –
Nc1nc(NCc2ccsc2)nc2sc(-c3ccco3)nc12 | – | 98 | – | – | 105 | 99 | – | – | – | – | –
COc1ccccc1CNc1nc(N)c2nc(-c3ccc(C)o3)sc2n1 | 141 | – | 20 | – | – | – | 29 | – | 389 | – | –
Nc1nc(NCc2cccs2)nc2sc(-c3ccco3)nc12 | – | 98 | – | – | 96 | 99 | – | – | – | 10.7 | 3.82
Nc1nc(NCCc2cccnc2)nc2sc(-c3ccco3)nc12 | – | 102 | – | – | 102 | 97 | – | – | – | – | –
Nc1nc(NCc2ccccn2)nc2sc(-c3ccco3)nc12 | – | 103 | – | – | 101 | 98 | – | – | – | – | –
COc1cccc(CNc2nc(N)c3nc(-c4cccs4)sc3n2)c1 | 430 | – | 22 | – | – | – | 37 | – | 2770 | – | –
Cc1ccc(-c2nc3c(N)nc(NCc4cccs4)nc3s2)o1 | 15.3 | – | 34 | – | – | – | 71 | – | 91 | – | –
Nc1nc(NCCc2ccco2)nc2sc(-c3ccco3)nc12 | – | 95 | – | – | 97 | 103 | – | – | – | – | –
